# Screens deposited in PubChem BioAssay by Johns Hopkins Ion Channel Center.
# This is a sample that favours compounds with a hit; in the whole collection about 3.8% have one here.
# KCNK9 block: blocks the human KCNK9 two-pore domain potassium channel; Q9NPC2; HEK293 KCNK9, FluxOR thallium flux fluorescence; hits give low values; B-score at 10 µM; 310,000 compounds, 1.2% hits;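 active = ratio B-score over 3 SD below the library mean, with starting fluorescence within 5 SD of its mean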;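 note: negative B-score means less thallium flux so channel inhibition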
# KCNQ1 act: human KCNQ1 channel potentiation or activation; CHO-K1 KCNQ1, thallium flux FluxOR fluorescence; hits give high values; P51787; AID 2648; 310,000 compounds, 0.35% hits; B-score at 10 µM;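 active = fluorescence ratio B-score, a plate-corrected score, at least three library SD, with initial intensity B-score within 5 SD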
# Target sequence (P51787 whole entry, looked up): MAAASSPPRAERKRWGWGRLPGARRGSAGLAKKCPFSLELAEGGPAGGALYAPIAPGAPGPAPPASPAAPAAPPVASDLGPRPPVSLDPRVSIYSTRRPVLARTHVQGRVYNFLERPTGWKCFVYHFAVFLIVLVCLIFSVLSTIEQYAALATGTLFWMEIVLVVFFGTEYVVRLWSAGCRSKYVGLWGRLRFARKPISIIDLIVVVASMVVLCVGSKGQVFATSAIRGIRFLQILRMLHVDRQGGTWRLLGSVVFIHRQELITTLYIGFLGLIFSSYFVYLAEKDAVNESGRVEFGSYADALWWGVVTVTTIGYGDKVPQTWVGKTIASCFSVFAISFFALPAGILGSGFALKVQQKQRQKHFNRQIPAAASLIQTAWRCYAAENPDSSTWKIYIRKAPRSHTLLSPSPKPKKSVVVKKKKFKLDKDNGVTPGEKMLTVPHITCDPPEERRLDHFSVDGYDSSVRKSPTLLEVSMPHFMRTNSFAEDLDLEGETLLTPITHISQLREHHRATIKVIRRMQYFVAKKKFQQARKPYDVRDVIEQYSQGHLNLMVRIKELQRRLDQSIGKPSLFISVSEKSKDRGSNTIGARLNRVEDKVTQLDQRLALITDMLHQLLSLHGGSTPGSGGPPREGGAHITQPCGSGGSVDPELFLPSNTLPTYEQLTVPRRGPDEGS
#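 assay system = KCNQ1-transfected CHO-K1 cells | medium = assay buffer with matched DMSO | probe or stimulus = depolarizing K+/Tl+ stimulus, K2SO4 and Tl2SO4 each 12.5 mM in 5x stock | dosing = single dose | incubation = dye 90 min, compound 20 min, room temperature | detection = kinetic FluxOR fluorescence, 10 s baseline plus 110 s post-stimulus | evaluation = ratio B score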
# KCNQ1 inh: human KCNQ1 channel inhibition; P51787; CHO-K1 KCNQ1, FluxOR thallium flux fluorescence; hits give high values; B-score at 10 µM; 310,000 compounds, 1.3% hits;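 active = compounds whose thallium flux B-score, printed positive for inhibition, exceeds three library SD while starting fluorescence stays within three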;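 note: channel opened by potassium depolarization with thallium stimulus after 20 min compound exposure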
# hERG rescue: shields human hERG channel from block by proarrhythmic agents. 310,000 compounds, 0.51% hits. activation (rescue from dofetilide block), less the hit threshold, % at 10 µM. CHO-hERG, FluxOR thallium flux, dofetilide IC70 present. Q12809;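 active = activation above the mean of controls blocked by dofetilide plus 5 SD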;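 note: thallium influx through hERG after potassium depolarization seen as dye fluorescence rise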
# KCNK3 block: human KCNK3 channel inhibition, primary screen. 340,000 compounds, 0.84% hits. B-score at 10 µM. CHO-KCNK3 thallium flux, FluxOR fluorescence; hits give low values. AID 602410;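 active = B-score under library mean minus 4 SD, starting fluorescence ratio at most library mean plus 5 SD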;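 note: more negative B-score means stronger inhibition of thallium flux through KCNK3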
# Kir21 inh: Kir2.1 (mouse) channel inhibition; P35561; HEK293-Kir2.1, FluxOR thallium flux fluorescence; hits give low values; B-score at 10 µM; 310,000 compounds, 0.85% hits; AID 1672;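 active = fluorescence ratio B-score at or below minus 3 SD of library scores, with starting-brightness B-score within 2 SD, cut at about -4.2 in these data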;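 note: channel flux triggered by added potassium and thallium sulfate stimulus; B-score of peak minus minimum fluorescence over baseline after thallium stimulus; more negative B-score means stronger Kir2.1 block with less thallium influx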
# Hits are given with their value; n = inactive; x = no result shown.
SMILES,KCNK9 block,KCNQ1 act,KCNQ1 inh,hERG rescue,KCNK3 block,Kir21 inh
CCOC(=O)c1sc(NC(=O)Cc2ccc(C)cc2)nc1C,n,n,n,n,n,-4.3
Cc1cccc(OCCn2c(=S)[nH]c3ccccc32)c1,n,n,n,n,n,n
Cc1cccc(-c2cc3nc4c(c(NCc5ccco5)n3n2)CCCC4)c1,-7.2,n,n,n,n,n
CC(NC(=O)c1ccccc1)C(=O)OCC(=O)c1c(N)n(C)c(=O)n(C)c1=O (stereo not drawn),x,x,x,x,n,x
Fc1ccccc1-c1nc2nc3ccccc3nc2n1CC1CCCO1 (stereo not drawn),n,n,n,n,n,n
CN(Cc1ccccc1)C1=CC(=[N+]2CCCCC2)CC(C)(C)C1,n,n,6,n,n,n
CC(=O)N1CCc2cc(S(=O)(=O)NCC(=O)NCc3ccc(F)cc3)ccc21,n,n,n,n,n,n
Cc1cccc(C)c1Nc1nnc(SCc2cc([N+](=O)[O-])cc3c2OCOC3)s1,-6.7,n,n,n,n,n
CCN1CCN(c2nc(-c3ccccc3)c3ccccc3n2)CC1,n,n,n,n,n,n
OCCCNCc1ccc(N(c2ccccc2)c2ccccc2)cc1,n,n,n,n,n,-12
O=C(CSc1nnc(-c2ccccc2)c2ccccc12)NCCN1C(=O)CSC1=O,x,x,x,x,n,x
CCCC(C(=O)NC1CCCC1)N(C(=O)c1snc(C(N)=O)c1N)c1ccc(F)cc1 (stereo not drawn),n,n,n,n,n,n
CCOc1ccccc1N1CCN(CC(O)COC2CCCc3ccccc32)CC1 (stereo not drawn),n,n,n,n,n,n
O=C(c1nc2ccccn2c1CN1CCCC(OCc2ccccc2)C1)N1CCCC1 (stereo not drawn),n,n,n,n,n,n
N#CC(c1cccc(C(F)(F)F)c1)(c1ncc(C(F)(F)F)cc1Cl)N1CCOCC1 (stereo not drawn),n,n,n,n,n,n
C[C@H](CO)N1C[C@H](C)[C@@H](CN(C)C(=O)Nc2ccc(C(F)(F)F)cc2)Oc2c(NC(=O)Nc3ccc4c(c3)OCO4)cccc2C1=O,x,x,x,x,-9,x
Cc1ccc(Cn2c(N3CCN(C)CC3)nc3c2c(=O)[nH]c(=O)n3C)cc1,n,n,n,n,n,n
COC(=O)c1sc(NC(=O)COc2ccc(OC)cc2)nc1C,n,n,n,n,n,n
CCOC(=O)c1c(C)[nH]c(C(=O)CN(C)CC(=O)Nc2ccccc2Cl)c1C,x,x,x,x,-11,x
CC(C)(C)[C@@H]1CCC(=O)N(CC[C@H](Sc2ccccc2)c2ccccc2)CC1,n,n,6,n,n,n
CC(C)(C)[C@H]1CCC(=O)N([C@H](CSc2ccc(Br)cc2)Cc2ccccc2)CC1,x,x,x,x,n,x
O=C(Nc1ccccc1C(=O)O)c1cccc(NC(=O)c2ccco2)c1,n,n,n,5.3,n,n
COc1cccc(NC(=O)[C@@H]2CCC(=O)N2C2OC(=O)c3ccccc32)c1 (stereo partly drawn),n,n,n,n,n,n
O=C(NC(=S)Nc1ccccc1Cl)c1csnn1,n,n,n,60,n,n
CC(C)(C)c1ccc(-c2cn(-c3ccc(Br)cc3)c3[n+]2CCCS3)cc1,n,n,7,n,n,n
SMILES,KCNK9 block,KCNQ1 act,KCNQ1 inh,hERG rescue,KCNK3 block,Kir21 inh
COCCn1c(N)c(N(Cc2ccccc2)C(=O)COc2ccc(F)cc2Cl)c(=O)[nH]c1=O,n,n,n,n,n,n
Cn1c(CNC(=O)c2ccco2)nnc1SCC(=O)Nc1ccccc1Cl,n,n,n,n,n,n
O=C(CSC(=S)N1CCCC1)N/N=C/c1c(O)[nH]c(=S)[nH]c1=O,x,x,x,x,n,x
CCOc1cccc(-c2c(C(=O)N/N=C/c3ccncc3)nnn2-c2nonc2N)c1,n,n,n,n,n,n
CCOc1ccccc1OCCOc1ccccc1OC(C)C,n,n,n,n,n,-4.93
COc1ccc(NC(=O)CON=CC(=O)Nc2ccc(C)cc2)c(OC)c1,x,x,x,x,n,x
Oc1ccc(Nc2nc(NCC3CCCO3)c3ccccc3n2)cc1 (stereo not drawn),n,n,n,n,n,-7.75
CC(=O)NC1C(OCc2ccccc2)OC2COC(c3ccccc3)OC2C1OCC(=O)O (stereo not drawn),n,n,n,n,n,n
CCOC(=O)c1nn(-c2ccc(Cl)cc2Cl)c(=N)c(C#N)c1C,n,n,6,n,x,n
O=C(CCNC(=O)c1ccc(Br)cc1)NCCCN1CCCC1=O,x,x,x,x,n,x
COC(=O)c1c(C)c2c(C)cc3ccccn3c-2c1C(=O)OC,n,n,n,n,n,n
COc1cc(/C=C/C(=O)c2ccc3c(c2)OCCO3)cc(Br)c1OCC(=O)N(C)C,n,n,n,n,n,n
CC(C)Cc1nc2ccccc2n1CCc1ccccc1,n,n,n,n,n,-6.5
C=CCNC(=S)NNc1nc2c(c(=O)[nH]1)C1(CCCCC1)Cc1ccccc1-2,n,n,8,n,n,n
Cc1ccsc1/C=N/NC(=O)c1cccs1,n,n,n,n,n,n
O=[N+]([O-])c1cc(S(=O)(=O)Nc2ccccc2)ccc1NCc1ccccc1,-6.6,n,n,n,n,n
COc1ccc(-c2cc(-c3nnc(-c4ccncc4)o3)c3ccccc3n2)cc1,n,n,n,n,n,n
CC(=O)N1CCOc2ccc(S(=O)(=O)NCc3ccccc3Cl)cc21,n,n,n,n,n,n
Cc1ccc2c(c1)C1CN(C)CCC1N2C(=S)NC(=O)c1ccc(Br)cc1 (stereo not drawn),n,22,n,n,n,n
COc1ccc(-c2[nH]ncc2/C=N\NC(=O)c2ccc(C(C)(C)C)cc2)cc1OC,n,n,6,n,n,n
COc1ccc(OC)c(NC(=O)COC(=O)C2CCCCC2)c1,x,x,x,x,n,x
C=CCN1C(=O)C(Cc2ccc(C)cc2)S/C1=N/N=C/c1ccco1 (stereo not drawn),n,n,n,n,n,n
CCCCNCCOc1ccccc1-c1ccccc1,n,n,n,n,n,-4.4
C/C(=N\NC(=O)c1nn(C)c(C)c1Br)c1ccc(NC(=O)c2ccoc2C)cc1,-7.9,n,n,n,n,n
Cc1c(C(=O)NCC2COc3ccccc3O2)oc2ccc(S(=O)(=O)N(C)C3CCCCC3)cc12 (stereo not drawn),n,n,6,n,n,n
Cc1cccn2c(=O)c3cc(C(=O)NC4CCCC4)c(=N)n(Cc4ccc(F)cc4)c3nc12,n,n,n,n,n,n
